The text below walks through data of PubChem BioAssay.

Test [1] in a line: inhibitors of TNFa-induced NFkB p65 translocation, primary screen, imaging, HUVEC, MLSMR starter and 10KST1 sets (AID 438;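 active means inhibition above 20% together with a positive visual image hit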;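 further: compound added about 3h40 before a 20 min TNFalpha stimulation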;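 on inhibition: signal is the nuclear over cytoplasmic p65 intensity ratio per well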). The settings on record: HUVEC TNFa-induced p65 nuclear translocation; cell count: measured here: nuclei count (cytotoxicity indicator), at 2.08 µM; inhibition: at 2 µM, stronger effect = higher value, 0% TNFa-plus-vehicle, 100% no-TNFa wells.
A short description of test [2]: inhibitors of mutant huntingtin aggregation, primary screen, imaging, exon1htt(103Q)mCFP cells, high-content imaging (AID 483;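 active means visual image review flags a hit and inhibition of aggregation exceeds 20%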;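 further: compound exposure lasted 3 days before fixation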;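 on nuclei count: percent of the per-plate median nuclei count of sample wells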). The settings on record: exon1htt(103Q)mCFP cell line, aggregate imaging, at 2 µM; inhibition of aggregation: stronger effect = higher value; nuclei count: measured here: cell count, toxicity.
A short description of test [3]: inhibitors of E-selectin induction by TNFa, primary screen, imaging, HUVEC, immunofluorescence, MLSMR starter and 10KST1 sets (AID 487;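 active means visually confirmed hit in the image check and inhibition above 20%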;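 on inhibition: signal is fraction of cell area covered by stained E-selectin grains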;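 on nuclei count: 100% = median nuclei count of all wells on the same plate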). The settings on record: HUVEC TNFalpha-induced E-selectin immunofluorescence imaging, at 2 µM; inhibition: stronger effect = higher value; nuclei count: measured here: cell number, toxicity.
In test [4] the target is Voltage-gated potassium channel subunit beta-2 (Rattus norvegicus) (UniProt P62483). In words: KvBeta enzyme negative modulators, primary screen, biochemical, NADPH fluorescence (AID 622;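 active means fluorescence slope higher than the sample average by over 3 SD, cut at about -0.22 in these data, passing the limit was not always enough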;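 further: slope of raw intensity against log time taken from 70 to 1610 s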). The note with it: recombinant KvBeta, 4-cyanobenzaldehyde reduction, at 10 µM, stronger effect = higher value.
Test [5] shares this target. Briefly: KvBeta positive modulators, primary screen, biochemical, NADPH fluorescence (AID 623).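 Further: fluorescence intensity change per second fitted from 20 to 320 s.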 The note with it: Recombinant KvBeta, NADPH fluorescence decrease slope, 10 min; at 10 µM; stronger effect = lower value.
The target in test [6] is Alpha-2C adrenergic receptor (Homo sapiens) (UniProt P18825). In words: modulators of alpha2C/GIRK thallium flux, primary screen, cell-based, HEK293 alpha2C/GIRK1/2 (AID 624;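 active means fluorescence slope after compound addition differing from the mean of all screened samples at 99.7% confidence, in either direction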;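 further: slope of fluorescence ratio to pre-addition baseline per second over 15 to 24 s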). The settings on record: thallium flux BTC fluorescence, at 10 µM, actives lie on both sides.
Test [7] in a line: inhibitors of larval lipid processing in zebrafish, primary screen, whole organism, PED6 fluorescence, gall bladder and intestine (AID 686;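 active means a full or partial loss of lipid-probe fluorescence in the fish gall bladder, intestine or both, judged by eye; inactive means no fluorescence loss, or compound toxic to the fish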;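 further: larvae 5 to 7 days old with five fish per well; signal comes from phospholipase A2 cleavage of quenched PED6 carried via bile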). The note with it: Zebrafish larvae PED6 lipid processing, fluorescence scoring; screened at 20 µM (by protocol). The method, boiled down: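 System: live zebrafish larvae aged 5-7 days, whole organism; measure: graded gall bladder and intestinal fluorescence inhibition per well; incubation: overnight exposure; reagent: ingested quenched lipid PED6 at 100 nM; signal: By-eye fluorescence microscopy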

A short description of test [8]: inhibitors of Sendai virus-induced IRF3 signaling, primary screen, TLR/RLR signaling modifier project, cell-based, Sendai virus stimulus, luciferase, 10K MLSCN set (AID 602276;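 active means inhibition at or above 50% at 10 µM; inactive means inhibition below 50%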;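 further: firefly luciferase from ISG56 promoter only with Renilla not read in this screen; 0% = Sendai virus plus DMSO and 100% = medium plus DMSO without virus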). The settings on record: HEK293 RL24 IRF3 luciferase reporter, at 10 µM, stronger effect = higher value.
A short description of test [9]: inhibitors of poly I:C-induced TLR3 signaling, primary screen, cell-based, poly I:C stimulus, luciferase, 10K MLSCN set (AID 602277;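 active means inhibition of the reporter signal at or above 50%; inactive means inhibition below 50%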). The note with it: HEK293-TLR3 RL24 IRF3 luciferase reporter, at 10 µM, stronger effect = higher value.

The source made the active and inactive calls.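 How the source made its calls, unless noted: active means NADPH fluorescence slope more negative than the mean of all samples by about 3 SD, 99.7% confidence; inactive means the rest.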

Sequence of Alpha-2C adrenergic receptor (Homo sapiens) (P18825 whole entry, looked up): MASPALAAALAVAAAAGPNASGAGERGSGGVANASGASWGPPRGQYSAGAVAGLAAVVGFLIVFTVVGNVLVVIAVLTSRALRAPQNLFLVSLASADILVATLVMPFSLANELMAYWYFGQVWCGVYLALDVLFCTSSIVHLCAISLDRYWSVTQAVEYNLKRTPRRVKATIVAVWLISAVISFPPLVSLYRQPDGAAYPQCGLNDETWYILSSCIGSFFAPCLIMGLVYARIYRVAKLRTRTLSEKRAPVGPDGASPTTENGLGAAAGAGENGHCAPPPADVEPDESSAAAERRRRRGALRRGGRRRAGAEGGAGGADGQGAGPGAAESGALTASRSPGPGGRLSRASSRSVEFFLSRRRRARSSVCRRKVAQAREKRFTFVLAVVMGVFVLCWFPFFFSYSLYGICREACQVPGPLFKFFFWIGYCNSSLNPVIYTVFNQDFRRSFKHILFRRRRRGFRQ
Sequence of Voltage-gated potassium channel subunit beta-2 (Rattus norvegicus) (P62483 whole entry, looked up): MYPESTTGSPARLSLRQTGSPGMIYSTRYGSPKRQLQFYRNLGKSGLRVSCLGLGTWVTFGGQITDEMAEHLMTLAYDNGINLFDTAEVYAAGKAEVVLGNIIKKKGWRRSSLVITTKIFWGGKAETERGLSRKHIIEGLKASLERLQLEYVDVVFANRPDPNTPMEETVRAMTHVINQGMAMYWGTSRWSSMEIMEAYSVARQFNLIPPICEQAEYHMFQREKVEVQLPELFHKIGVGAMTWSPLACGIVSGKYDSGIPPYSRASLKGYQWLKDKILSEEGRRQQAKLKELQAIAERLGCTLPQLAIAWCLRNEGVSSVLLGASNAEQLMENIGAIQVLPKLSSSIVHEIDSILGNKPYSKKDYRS

As to `CCN(CC(=O)Nc1ccc2c(c1)CCC2)Cc1nc2ccccc2c(=O)[nH]1`, the cell count in test [1] came to 382. Moreover, the inhibition in [1] was 1.3% (inactive); in [3], -1.6% (inactive); in test [8], 13.7% (inactive); in test [9], 14.8% (inactive). In test [2], the inhibition of aggregation is -17.4% (inactive). The nuclei count in [2] and in test [3] was 102% throughout. The fluorescence slope in test [4] was -0.455 (inactive). In [5], the NADPH fluorescence slope was -3.6e-05 (inactive). In addition, the slope in [6] was 0.00524 (inactive). Also, the call in [7] was inactive.
`COc1ccc(/C=N/n2c(SC)nnc2-c2ccccc2)cc1C`: the cell count in test [1] came out at 384. The inhibition in [1] was -0.9% (inactive); in [3], -68.1% (inactive); in test [8], 2.46% (inactive); in [9] it was -2.96% (inactive). Moreover, the inhibition of aggregation in [2] is 6.2% (inactive). Also, the nuclei count was 103% in test [2] and 117% in test [3]. For the same molecule, in test [4], the fluorescence slope was -0.384 (inactive). Moreover, the NADPH fluorescence slope in test [5] is -2e-05 (inactive). The slope in test [6] is 0.00536 (inactive). For the same molecule, the call in test [7] was inactive.
Turning to `CNC(=O)c1ccc2nc(NC(C)=O)sc2c1`, in test [1], the cell count is 382. Besides, the inhibition in test [1] was -10.3% (inactive); in test [3] it was 13.2% (inactive); in test [8], -11.9% (inactive); in test [9] it was -21.9% (inactive). In addition, the inhibition of aggregation in [2] is 4.1% (inactive). Further, the values for the nuclei count in [2] and in test [3] were 74.6% and 56.8%, respectively. Further, the fluorescence slope in test [4] was -0.327 (inactive). The NADPH fluorescence slope in test [5] was -6.5e-05 (inactive). Further, the slope in test [6] is 0.00564 (inactive). Further, in test [7], the molecule was classed as inactive.
Turning to `Cc1onc(-c2c(F)cccc2Cl)c1C(=O)Nc1nc2c(s1)CCCC2`, the cell count in test [1] is 250. For the same molecule, the inhibition in [1] is 5.1% (inactive); in test [3], 38.1% (inactive); in test [8], -235% (inactive); in test [9] it was 99.1% (active). In addition, the inhibition of aggregation in test [2] was 14.6% (inactive). Moreover, the nuclei count in [2] was 101%; in [3], 77.9%. Also, the fluorescence slope in test [4] was -0.467 (inactive). Moreover, the NADPH fluorescence slope in test [5] is -9.4e-06 (inactive). Further, in [6], the slope is 0.00615 (inactive). Besides, the call in [7] was inactive.
Take `C1CCN=C(Nc2nc3c(s2)CCCC3)CC1`: in test [1], the cell count is 432. Moreover, the inhibition in test [1] is 7.3% (inactive); in test [3], 8.7% (inactive); in test [8], -23.9% (inactive); in test [9] it was -50% (inactive). The inhibition of aggregation in test [2] is -10.9% (inactive). Besides, the nuclei count turned out to be 118% in test [2] and 110% in test [3]. Besides, the fluorescence slope in [4] was -0.413 (inactive). Besides, the NADPH fluorescence slope in test [5] is -3.8e-05 (inactive). Besides, the slope in test [6] was 0.00517 (inactive). The result in test [7] was inactive.
For the molecule `c1ccc(-c2cc(CSc3nc4ccccc4[nH]3)on2)cc1`, the cell count in test [1] came out at 416. Moreover, the inhibition in [1] was 5.3% (inactive); in [3], -68.7% (inactive); in test [8], -0.361% (inactive); in [9], -25% (inactive). The inhibition of aggregation in [2] was -43% (inactive). Besides, the nuclei count came to 99.4% in [2] and 116% in test [3]. Moreover, the fluorescence slope in [4] is -0.376 (inactive). For the same molecule, the NADPH fluorescence slope in test [5] is -8.1e-05 (inactive). Further, the slope in test [6] is 0.00533 (inactive). Also, the molecule was classed as inactive in test [7].
As for `CC1(C)C2CCC1(C)C(OC(=O)CSc1nc(N)cc(=O)[nH]1)C2` (stereo unspecified), the cell count in test [1] is 473. Also, the inhibition in [1] was 6.5% (inactive); in test [3] it was -343% (inactive); in test [8], 3.84% (inactive); in test [9], 8.04% (inactive). Besides, the inhibition of aggregation in test [2] is 4% (inactive). Also, the values for the nuclei count in test [2] and in test [3] were 103% and 136%, respectively. For the same molecule, the fluorescence slope in [4] was -0.367 (inactive). Moreover, the NADPH fluorescence slope in [5] is -4.6e-05 (inactive). Moreover, the slope in [6] is 0.00448 (inactive). For the same molecule, in [7], the result was inactive.
As for `CCNc1ccc(S(=O)(=O)C(F)(F)F)cc1NC(=O)C12CCC(CC1)C2`, the cell count in [1] is 380. The inhibition is 2.5% (inactive) in test [1], -30.6% (inactive) in [3], -90% (inactive) in test [8] and 99.7% (active) in test [9]. In test [2], the inhibition of aggregation was -4.3% (inactive). In addition, the results for the nuclei count in test [2] and in test [3] were 108% and 101%, respectively. Also, the fluorescence slope in test [4] is -0.481 (inactive). Also, the NADPH fluorescence slope in [5] was -3.1e-05 (inactive). For the same molecule, in test [6], the slope is 0.0047 (inactive). Further, the call in test [7] was inactive.
For `CC(=O)NC(C)C(=O)OCc1ccc(Cl)cc1Cl` (stereo unspecified), the cell count in [1] was 478. The inhibition in test [1] is -21.6% (inactive); in test [3] it was -22.9% (inactive); in test [8] it was 10.8% (inactive); in test [9], 12.4% (inactive). Also, the inhibition of aggregation in test [2] was -3.7% (inactive). Further, the nuclei count turned out to be 74.8% in test [2] and 134% in test [3]. The fluorescence slope in test [4] is -0.467 (inactive). In addition, the NADPH fluorescence slope in test [5] is -5.2e-05 (inactive). For the same molecule, the slope in test [6] was 0.00444 (inactive). Moreover, the outcome in test [7] was inactive.
With `COCC(=O)n1nc(NCc2ccc(OC)cc2)nc1NCc1ccc(OC)cc1`, in test [1], the cell count came out at 614. Further, the inhibition is 2% (inactive) in test [1], -25.2% (inactive) in test [3], 10.6% (inactive) in test [8] and 8.87% (inactive) in test [9]. In addition, the inhibition of aggregation in test [2] was -19.7% (inactive). For the same molecule, the results for the nuclei count in test [2] and in test [3] were 101% and 96.2%, respectively. Further, in test [4], the fluorescence slope is -0.377 (inactive). In test [5], the NADPH fluorescence slope is -6e-05 (inactive). The slope in [6] is 0.00518 (inactive). In addition, in [7], the molecule was called inactive.
As for `Cc1ccc(F)cc1NC(=O)C1CCCN(c2ncccn2)C1` (stereo unspecified), the cell count in [1] amounted to 692. Further, the inhibition in test [1] was -7.8% (inactive); in test [3], -56.9% (inactive); in [8] it was 7.51% (inactive); in [9] it was 9.04% (inactive). The inhibition of aggregation in test [2] was -34.5% (inactive). In addition, the nuclei count in [2] was found to be 117%; in test [3], 118%. Also, in test [4], the fluorescence slope was -0.357 (inactive). Besides, the NADPH fluorescence slope in test [5] is -1.9e-05 (inactive). The slope in [6] was 0.00523 (inactive). Moreover, the call in test [7] was inactive.
Regarding `Cn1cnnc1Sc1nc2c(c(=O)n(C)c(=O)n2C)n1Cc1ccccc1Cl`, in test [1], the cell count was found to be 376. In addition, the inhibition in test [1] is 7.7% (inactive); in test [3] it was -73.3% (inactive); in test [8] it was 15.5% (inactive); in [9] it was 21.9% (inactive). For the same molecule, the inhibition of aggregation in [2] was -1.6% (inactive). Further, the nuclei count in test [2] turned out to be 106%; in [3] it was 123%. Moreover, the fluorescence slope in [4] is -0.426 (inactive). For the same molecule, the NADPH fluorescence slope in [5] was -3.9e-05 (inactive). Moreover, the slope in test [6] was 0.005 (inactive). For the same molecule, the result in test [7] was inactive.
`CC(C)n1nnnc1SCC(=O)Nc1ccccc1N1CCOCC1`: in [1], the cell count worked out at 539. The inhibition in test [1] is -8% (inactive); in test [3] it was -38.2% (inactive); in test [8], 10.2% (inactive); in [9], 11.6% (inactive). Also, the inhibition of aggregation in test [2] is -6.6% (inactive). Also, the nuclei count in test [2] amounted to 104%; in [3], 112%. For the same molecule, the fluorescence slope in test [4] was -0.451 (inactive). Moreover, in test [5], the NADPH fluorescence slope was -6.8e-05 (inactive). Besides, in test [6], the slope was 0.00614 (inactive). Further, the result in test [7] was inactive.
